Active and inactive are the calls of the source. The calls are words filed in the database; no cut-off is given here.

Assay [1] is filed under the species Rattus norvegicus. As to the kind of experiment: Compound was tested for 5-HTP accumulation in corpus striatum (brain) of reserpinized rat. It is filed as functional. The method in brief:
(§1)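 Male Sprague-Dawley rats (200–300 g), pretreated with reserpine in glacial acetic acid/5.5% glucose. Compounds were given sc in saline at neutral pH. 5-HTP in striatum, limbic system or hemispheres was measured by HPLC with electrochemical detection. Dose-response curves used 4–6 dose levels per substance and region, with 95% confidence limits by modified probit analysis.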

The species named for assay [2] is Rattus norvegicus. As to the kind of experiment: Compound was tested for 5-HTP accumulation in hemispheres (brain) of reserpinized rat. It is filed as functional. Put shortly: as §1
The species entered for assay [3] is Rattus norvegicus. Description: Compound was tested for Dopa accumulation in hemispheres (brain) of reserpinized rat; I = Inactive. The format is functional, organism-based.
The species named for assay [4] is Rattus norvegicus. Description: Compound was tested for Dopa accumulation in corpus striatum(brain) of reserpinized rat; I = Inactive. It is filed as functional, organism-based.
For assay [5], the species on record is Rattus norvegicus. As to the kind of experiment: Compound was tested for 5-HTP accumulation in limbic system (brain) of reserpinized rat. The format is functional. The method in brief: as §1
The species entered for assay [6] is Rattus norvegicus. Description: Compound was tested for Dopa accumulation in limbic system (brain) of reserpinized rat; I = Inactive. It is filed as functional, organism-based.
For assay [7], the system named is Rattus norvegicus. Description: Compound was tested for 5-HTP accumulation in corpus striatum(brain) of reserpinized rat; A partial agonistic response at a dose of 25 uM/kg. Conditions: filed as partial agonist. It is filed as functional, organism-based.
For assay [8], the system named is Rattus norvegicus. As to the kind of experiment: Compound was tested for Dopa accumulation in hemispheres (brain) of reserpinized rat; A partial agonistic response at a dose of 50 uM/kg. It is filed as functional, organism-based. Conditions: filed as partial agonist.
The subject of assay [9] is Rattus norvegicus. As to the kind of experiment: Compound was tested for Dopa accumulation in corpus striatum(brain) of reserpinized rat; A partial agonistic response at a dose of 25 uM/kg. It is filed as functional, organism-based. Conditions: filed as partial agonist.
Assay [10] relates to Rattus norvegicus. As to the kind of experiment: Compound was tested for 5-HTP accumulation in limbic system(brain) of reserpinized rat; A partial agonistic response at a dose of 12.5 uM/kg. The format is functional, organism-based. Conditions: filed as partial agonist.
The test system of assay [11] is Rattus norvegicus. Description: Compound was tested for 5-HTP accumulation in hemispheres (brain) of reserpinized rat; A partial agonistic response at a dose of 50 uM/kg. The format is functional, organism-based. The following applies: filed as partial agonist.
Assay [12] relates to Rattus norvegicus. As to the kind of experiment: Compound was tested for Dopa accumulation in limbic system(brain) of reserpinized rat; A partial agonistic response at a dose of 12.5 uM/kg. The format is functional, organism-based. The following applies: filed as partial agonist.
For assay [13], the species on record is Rattus norvegicus. As to the kind of experiment: Compound was tested for 5-HTP accumulation in limbic system(brain) of reserpinized rat. The format is functional. Put shortly: as §1
For assay [14], the species on record is Rattus norvegicus. As to the kind of experiment: Compound was tested for 5-HTP accumulation in corpus striatum(brain) of reserpinized rat. The format is functional. Put shortly: as §1
For assay [15], the species on record is Rattus norvegicus. As to the kind of experiment: Compound was tested for 5-HTP accumulation in hemispheres (brain) of reserpinized rat. The format is functional. Put shortly:
as §1

The species named for assay [16] is Rattus norvegicus. Description: Compound was tested for Dopa accumulation in limbic system(brain) of reserpinized rat; I = Inactive. It is filed as functional, organism-based.
The species named for assay [17] is Rattus norvegicus. Description: Compound was tested for 5-HTP accumulation in corpus striatum(brain) of reserpinized rat. The format is functional. The method in brief:
as §1

The species named for assay [18] is Rattus norvegicus. As to the kind of experiment: Compound was tested for 5-HTP accumulation in hemispheres (brain) of reserpinized rat; I = Inactive. It is filed as functional. Put shortly: as §1
Assay [19] is filed under the species Rattus norvegicus. As to the kind of experiment: Compound was tested for 5-HTP accumulation in limbic system(brain) of reserpinized rat. It is filed as functional. The method in brief: as §1

Usually ED50 stands for the dose that gives a 50% effect, or the effect in half of the subjects. For `CCCN(CCC)[C@@H]1CCc2cccc(O)c2[C@@H]1C`, the ED50 in the assay filed under Rattus norvegicus [1] is 0.04 µmol/kg; in the assay listed under Rattus norvegicus [2] it was 0.09 µmol/kg; in the assay filed under Rattus norvegicus [5] it was 0.09 µmol/kg. The ED50 result in the assay listed under Rattus norvegicus [3], in the assay listed under Rattus norvegicus [4] and in the assay listed under Rattus norvegicus [6] was “inactive” in each case.

Take `CCCN1CCCC2c3c(O)cccc3CCC21` (centres undefined): the ED50 result in the assay with Rattus norvegicus [7], with Rattus norvegicus [8], in the assay on Rattus norvegicus [9], in the assay on Rattus norvegicus [10], in the assay with Rattus norvegicus [11] and with Rattus norvegicus [12] was “Partial agonist” each time.

Regarding `CCCN1CCCC2c3c(O)cccc3CCC21` (stereo in doubt) [listing 1 of 2 here], the ED50 was determined as 2.57 µmol/kg in the assay listed under Rattus norvegicus [13], 3.63 µmol/kg in the assay filed under Rattus norvegicus [14] and 3.47 µmol/kg in the assay filed under Rattus norvegicus [15].

As for `CCCN1CCCC2c3c(O)cccc3CCC21` (stereo in doubt) [listing 2 of 2 here], the ED50 entry in the assay filed under Rattus norvegicus [16], in the assay listed under Rattus norvegicus [3] and in the assay filed under Rattus norvegicus [4] was “inactive” in each case.

`CCCN1CCCC2c3c(O)cccc3CCC21` (stereo in doubt; 4) [listing 1 of 2 here]: the ED50 in the assay listed under Rattus norvegicus [17] stood at 3.4 µmol/kg; in the assay listed under Rattus norvegicus [18] it was 4.5 µmol/kg; in the assay filed under Rattus norvegicus [19], 3.4 µmol/kg.

As for `CCCN1CCCC2c3c(O)cccc3CCC21` (stereo in doubt; 4) [listing 2 of 2 here], the ED50 entry in the assay listed under Rattus norvegicus [16], in the assay listed under Rattus norvegicus [3] and in the assay filed under Rattus norvegicus [4] was “inactive” throughout.

The values are drawn from ChEMBL document CHEMBL1123829, “Resolved cis-10-hydroxy-4-n-propyl-1,2,3,4,4a,5,6,10b- octahydrobenzo[f]quinoline : central serotonin stimulating properties” (1987).
